Most compounds without a hit are left out; they make up all but 2.9% or so of the library.
PGC1a acetyl inh: inhibitors of PGC1a acetylation signal, primary screen, cell-based, U2OS, AlphaScreen, inhibitor mode. AID 651687, 2012. 350,000 tested, 0.17% active. inhibition, % at 15.6 µM. AlphaScreen anti-acetyl-lysine; with virally co-expressed GCN5 acetyltransferase;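 active = every replicate shows inhibition of at least 40%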
DENV2 CPE rescue: inhibitors of DENV2 cytopathic effect, primary screen, cell-based, plate reader, single concentration; DENV2-infected cells, cytopathic effect rescue; CPE inhibition, % at 9.99 µM; 350,000 tested, 1.7% active; in the data active = CPE inhibition above about 20%, passing the limit was not always enough; tested in BHK-21 cells
SIRT5 inh: SIRT5 desuccinylase inhibitors, primary screen, biochemical, fluorescence imaging, single point, set 5; inhibition, % at 15 µM; AID 652115, 2013; Purified SirT5, succinyl-peptide AMC, trypsin-coupled fluorescence; NAD-dependent protein deacylase sirtuin-5, mitochondrial (Homo sapiens), Q9NXA8; 330,000 tested, 1.1% active; in the data active = inhibition above about 15%
Target sequence (Q9NXA8 whole entry, looked up): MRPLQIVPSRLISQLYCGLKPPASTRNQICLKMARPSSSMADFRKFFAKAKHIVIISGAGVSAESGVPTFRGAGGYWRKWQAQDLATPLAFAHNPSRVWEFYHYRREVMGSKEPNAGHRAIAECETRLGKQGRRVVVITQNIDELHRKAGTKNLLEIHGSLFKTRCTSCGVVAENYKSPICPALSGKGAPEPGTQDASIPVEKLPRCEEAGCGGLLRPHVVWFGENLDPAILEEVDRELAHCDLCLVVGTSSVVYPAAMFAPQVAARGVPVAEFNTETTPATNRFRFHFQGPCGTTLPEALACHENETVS
Statin myotox sup: suppressors of statin myotoxicity in C2C12 myotubes, primary screen, cell-based, single point, plate reader. C2C12 myotubes + simvastatin, ATP luminescence, 48 h; scaled: DMSO 0, geranylgeraniol control 100. 330,000 tested, 0.78% active. rescue of ATP level, % at 7.49 µM. AID 602340, 2012;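 active = mean ATP rescue above about 67%, or every replicate alone reaching that limit, limit read from the data, passing the limit was not always enough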;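 note: myotubes were challenged with 10 µM simvastatin during compound exposure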
S100A4 MyoIIA: inhibitors of S100A4-myosin IIA peptide binding, primary screen, biochemical, fluorescence polarization, TAMRA-MyoIIA peptide; 360,000 tested, 0.14% active; inhibition, % at 10.7 µM; AID 652163, 2013;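 active = mean inhibition of at least 70% across replicates, with every replicate also reaching that level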
Target sequence (P26447 whole entry, looked up): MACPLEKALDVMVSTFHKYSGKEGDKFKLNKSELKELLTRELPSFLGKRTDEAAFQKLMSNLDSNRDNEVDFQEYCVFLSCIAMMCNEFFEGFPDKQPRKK
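incubation = readout 5 min after mixing, signal stable up to 60 min | system = S100A4 monomer protein | buffer or medium = HEPES pH 7.2 with CaCl2, KCl, NaCl, DTT, Triton | benchmarks = neutral control DMSO, positive control TFP | also added = fluorescent myosin IIA peptide, 5 nM | compound dosing = one concentration per compound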
A number is an active result; – = inactive; ? = inconclusive; · = no result given; ! = not confirmed by another sample.

SMILES | PGC1a acetyl inh | DENV2 CPE rescue | SIRT5 inh | Statin myotox sup | S100A4 MyoIIA
COc1ccc(-c2ccc3c(c2)[C@@H]2[C@@H](CCN2C(=O)Nc2ccccc2OC)[C@@H](CO)N3C)cc1 | – | – | – | – | –
CCNC(=O)Cn1cc(C#N)c2ccccc21 | – | · | · | 93 | ·
CCC(=O)N1[C@H](CO)[C@@H](c2ccc(-c3ccc(F)cc3)cc2)C12CN(C(C)=O)C2 | – | – | – | · | –
CC(C)OC(=O)N(C)C[C@H]1OCc2cnnn2CCCC(=O)N([C@H](C)CO)C[C@@H]1C | – | 29! | – | – | –
CCOc1ccc(CCNC(=O)C2CCCN(c3ncnc4c3nc3n4CCCCC3)C2)cc1 (stereo unspecified) | – | – | – | 76 | –
CC(=O)N1[C@@H](CO)[C@H](c2ccc(-c3ccc(F)cc3)cc2)[C@@H]1CNC(=O)C1CC1 | – | – | · | – | ·
COc1ccc(S(=O)(=O)Nc2ccc3c(c2)C(=O)N([C@@H](C)CO)C[C@H](C)[C@@H](CN(C)Cc2ccc(C(F)(F)F)cc2)OCCCC[C@H](C)O3)cc1 | – | – | 17 | · | –
COc1ccc(NC(=O)Nc2ccc3c(c2)C(=O)N([C@@H](C)CO)C[C@@H](C)[C@@H](CN(C)C(=O)Nc2ccc(C(F)(F)F)cc2)O3)cc1 | – | ? | 16 | – | –
CC(C)N(C[C@@H]1[C@@H](c2ccccc2)[C@@H](CO)N1S(C)(=O)=O)C(=O)CN(C)C | – | – | – | – | –
C[C@@H]1CCCCO[C@@H](CN(C)C(=O)Nc2ccc(F)cc2)[C@H](C)CN([C@H](C)CO)C(=O)c2cc(NC(=O)Nc3ccc(F)cc3)ccc2O1 | – | 65 | – | · | –
CCCN(C)C[C@H]1OCCCC[C@@H](C)Oc2ccc(NS(=O)(=O)c3ccc(OC)cc3)cc2C(=O)N([C@H](C)CO)C[C@H]1C | – | – | – | – | –
COc1ccc(S(=O)(=O)N2CCCCN3[C@H](CO)[C@H](c4ccc(C#CCC(C)C)cc4)[C@H]3C2)cc1 | – | · | · | · | ·
COc1ccc(-c2noc(-c3ccccc3C(=O)Nc3cccnc3)n2)cc1 | – | · | · | 102.8 | ·
CC1(C(=O)Nc2cccc(C(F)(F)F)c2)Cc2c(-c3cccc(C(N)=O)c3)ccnc2O1 (stereo unspecified) | – | – | – | – | –
CCC(=O)Nc1cc(C(F)(F)F)ccc1N1CCOCC1 | – | · | · | – | ·
COc1ccc(N=C2SCC(c3ccc(C)cc3)=NN2CCO)cc1 | 78 | – | – | – | –
COc1ccc2c3c([nH]c2c1)[C@@H](CO)N(Cc1nccs1)CC31CN(C(=O)C2CCCC2)C1 | · | 28.6 | – | · | –
CC=Cc1ccc2n(c1=O)C[C@@H]1[C@@H](CO)[C@H](C(=O)NCc3ccccc3)N(CC)[C@H]21 (mixture of isomers) | – | 38 | – | · | –
CCC(=O)N1C[C@H](C)[C@@H](OC)CN(C)C(=O)c2cc(NC(=O)c3ccccc3)ccc2OC[C@H]1C | – | – | – | – | –
Cc1ccc(CC(=O)c2ccc(Cl)cc2)cc1 | – | ? | – | 133 | –
COc1ccccc1N1CC(C(=O)Nc2nnc(SCc3ccccn3)s2)CC1=O (stereo unspecified) | – | · | · | – | ·
COc1ccc(S(=O)(=O)Nc2ccc3c(c2)C(=O)N([C@@H](C)CO)C[C@@H](C)[C@H](CN(C)Cc2ccc4c(c2)OCO4)OCCCC[C@@H](C)O3)cc1 | – | 56 | – | – | –
COCC(=O)N(C)C[C@@H]1Oc2cc(C3=CCCCC3)ccc2S(=O)(=O)N([C@@H](C)CO)C[C@@H]1C | – | – | – | – | –
CO[C@H]1CN(C)C(=O)c2cc(NC(=O)c3ccccc3)ccc2OC[C@@H](C)NC[C@H]1C | – | – | – | – | –
COC(=O)C[C@@H]1C[C@@H]2c3cc(NC(=O)C4CCC4)ccc3O[C@@H]2[C@H](CO)O1 | – | – | – | – | –
SMILES | PGC1a acetyl inh | DENV2 CPE rescue | SIRT5 inh | Statin myotox sup | S100A4 MyoIIA
C[C@H](CO)N1C[C@H](C)[C@H](CN(C)C(=O)c2ccccc2)OCCCC[C@H](C)Oc2ccc(NC(=O)Nc3ccc(C(F)(F)F)cc3)cc2C1=O | – | 59 | – | · | –
CO[C@H]1CN(C)C(=O)c2ccc(NC(=O)NC(C)C)cc2OC[C@H](C)N(Cc2ccccc2)C[C@H]1C | – | – | 23 | – | –
CN1CCN(C(=O)c2cc3nc(-c4ccccc4)cc(C(F)(F)F)n3n2)CC1 | – | · | · | – | ·
C=CCn1c(SCC(=O)Nc2cccc(C)c2)nnc1-c1cnccn1 | – | · | · | – | ·
CCCSc1nnc(CSc2nc3ccccc3s2)n1-c1ccccc1 | – | · | · | – | ·
O=C(c1ccccc1F)N1C[C@H]2[C@@H](c3ccccc31)[C@@H](CO)N2CC1CCCCC1 | – | – | 27.2 | – | –
Cc1ccc(Nc2nc(-c3sc(N)nc3C)cs2)cc1 | – | 47 | – | – | –
CCCc1c(C(=O)N/N=C/c2ccoc2)nnn1-c1nonc1N | – | 20.8 | – | – | –
Cc1ccc(NC(=O)COc2ccc(/C=N/NC(=O)CSCc3ccccc3)cc2)cc1 | · | · | · | – | ·
CNC[C@@H]1Oc2ccc(NC(=O)Nc3ccc(C(F)(F)F)cc3)cc2C(=O)N([C@H](C)CO)C[C@H]1C | – | – | – | – | –
C/C=C/c1ccc([C@@H]2[C@@H](CO)N(C(C)=O)C23CN(C(=O)c2ccncc2)C3)cc1 | – | 25 | · | · | –
CNC[C@@H]1Oc2cc(C#CC3CCCCC3)ccc2S(=O)(=O)N([C@@H](C)CO)C[C@@H]1C | – | – | – | – | –
COc1ccccc1CNc1ncnc2c1nnn2Cc1ccccc1 | – | · | · | 126 | ·
Cc1ccc(S(=O)(=O)N(C)C[C@@H]2OCCCC[C@H](C)Oc3ccc(NC(=O)NC4CCCCC4)cc3C(=O)N([C@H](C)CO)C[C@H]2C)cc1 | – | – | 15.5 | · | –
O=[N+]([O-])c1ccccc1CN1CCN(S(=O)(=O)Cc2ccccc2)CC1 | – | – | – | · | 105
CCOC(=O)C1=C(C)N=c2s/c(=C\c3cccc(OCC(=O)O)c3)c(=O)n2C1c1ccccc1OC (stereo unspecified) | 55 | – | – | – | –
O=C(Cc1ccccc1)N[C@@H]1CC[C@H](CC(=O)N2CCCCC2)O[C@@H]1CO | – | – | – | – | –
C[C@H]1CCCCO[C@H](CN(C)S(=O)(=O)c2ccc(F)cc2)[C@@H](C)CN([C@@H](C)CO)C(=O)c2cc(NC(=O)CCC(F)(F)F)ccc2O1 | – | · | · | · | ·
C[C@@H]1CN([C@H](C)CO)C(=O)c2cc(NC(=O)CCCCCC(=O)Nc3ccccc3N)ccc2O[C@@H]1CN(C)Cc1ccc(Cl)c(Cl)c1 | – | – | 24 | – | –
NC(=O)C1CCN(c2nc(-c3ccccc3Br)cs2)CC1 | · | 80.4 | · | · | –
Cc1ccc(NC(=O)CN(C)CC(=O)Nc2cccc(F)c2)cc1S(=O)(=O)N1CCCCCC1 | – | – | – | – | –
C[C@@H]1CN([C@H](C)CO)S(=O)(=O)c2ccc(C3=CCCCC3)cc2O[C@@H]1CN(C)C(=O)Nc1ccc2c(c1)OCO2 | – | – | 15.2 | – | –
CN1CCCC1CCNc1ccc2sc3ccccc3c(=O)c2c1 (stereo unspecified) | · | 27 | · | – | –
C[C@@H]1CN([C@@H](C)CO)C(=O)Cc2cc(NC(=O)CCCCCC(=O)Nc3ccccc3N)ccc2O[C@@H]1CN(C)Cc1ccc(C(F)(F)F)cc1 | – | 95.7 | – | – | –
CC(C)CC#Cc1ccc2c(c1)O[C@H](CN(C)Cc1ccccc1)[C@H](C)CN([C@@H](C)CO)S2(=O)=O | 48 | · | · | · | ·

Screening data (PubChem)
